From ChEMBL document CHEMBL2331124, “Efficient synthesis of anacardic acid analogues and their antibacterial activities” (Bioorg Med Chem Lett, 2013)
≈ marks a conversion by molar mass, not a printed value.

Columns and labels:
[1] = Cytotoxicity against human HepG2 cells after 24 hrs by resazurin assay; assay type: cell-based
Staphylococcus aureus [2] = test: Antibacterial activity against Staphylococcus aureus ATCC 25923 assessed as growth inhibition after 24 hrs by CLSI twofold serial broth microdilution method; assay type: functional; details: ATCC 25923, 24 h
Procedure, shortened: (§1)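 CLSI-standard twofold serial broth microdilution; MIC read-out in μg/mL, with vancomycin tested alongside as reference antibiotic.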

[3] = Cytotoxicity against HEK293 cells after 24 hrs by resazurin assay; assay type: cell-based; details: human
Staphylococcus aureus [4] = test: Antibacterial activity against methicillin-resistant Staphylococcus aureus ATCC 43300 assessed as growth inhibition after 24 hrs by CLSI twofold serial broth microdilution method; assay type: functional; details: ATCC 43300, 24 h
Procedure, shortened: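 Read-out was the MIC in μg/mL, determined by twofold serial broth microdilution to CLSI standards.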

Staphylococcus aureus [5] = test: Antibacterial activity against glycopeptide-intermediate Staphylococcus aureus NRS 19 assessed as growth inhibition after 24 hrs by CLSI twofold serial broth microdilution method; assay type: functional; details: NRS 19, 24 h; procedure, shortened: as §1

SMILES: COc1cc(C)cc(C=Cc2ccc3ccccc3c2)c1C(=O)O (mixture of isomers)
- CC50 at 24 h [1]: 117 µM
- MIC (Staphylococcus aureus [2]): > 128 µg/mL
- CC50 at 24 h [3]: 119 µM
- MIC (Staphylococcus aureus [4]): > 128 µg/mL
- MIC (Staphylococcus aureus [5]): > 128 µg/mL

SMILES: CCN(CC)C(=O)c1c(O)cccc1CCc1ccc2ccccc2c1
- CC50 at 24 h [1]: > 100 µM
- CC50 at 24 h [3]: > 100 µM

SMILES: COc1cc(CCc2ccc3ccccc3c2)cc(OC)c1OC
- CC50 at 24 h [1]: > 100 µM
- CC50 at 24 h [3]: > 100 µM

SMILES: COc1cc(/C=C\c2ccccc2)cc(OC)c1OC
- CC50 at 24 h [1]: 20.2 µM
- CC50 at 24 h [3]: 36 µM

SMILES: Cc1cc(O)c(C(=O)O)c(C=Cc2ccc3ccccc3c2)c1 (mixture of isomers)
- CC50 at 24 h [1]: 30 µM
- MIC (Staphylococcus aureus [2]): 16 µg/mL
- CC50 at 24 h [3]: 52 µM
- MIC (Staphylococcus aureus [4]): 16 µg/mL
- MIC (Staphylococcus aureus [5]): 32 µg/mL

SMILES: COc1cc(O)c(C(=O)O)c(C=Cc2ccc3ccccc3c2)c1 (mixture of isomers)
- CC50 at 24 h [1]: 79 µM
- MIC (Staphylococcus aureus [2]): > 128 µg/mL
- CC50 at 24 h [3]: 65 µM
- MIC (Staphylococcus aureus [4]): 128 µg/mL
- MIC (Staphylococcus aureus [5]): 128 µg/mL

SMILES: COc1cc(CCc2ccccc2)cc(OC)c1OC
- CC50 at 24 h [1]: > 100 µM
- CC50 at 24 h [3]: > 100 µM

SMILES: COc1cc(Cl)cc(C=Cc2ccc3ccccc3c2)c1C(=O)O
- CC50 at 24 h [1]: 104 µM
- MIC (Staphylococcus aureus [2]): > 128 µg/mL
- CC50 at 24 h [3]: 93 µM
- MIC (Staphylococcus aureus [4]): 64 µg/mL (≈ 189 µM)
- MIC (Staphylococcus aureus [5]): 128 µg/mL (≈ 378 µM)

SMILES: CCN(CC)C(=O)c1c(/C=C/c2ccc3ccccc3c2)cccc1OC
- CC50 at 24 h [3]: 116 µM

SMILES: O=C(O)c1c(O)cccc1CCc1ccccc1
- CC50 at 24 h [1]: > 100 µM
- CC50 at 24 h [3]: > 100 µM

SMILES: CCN(CC)C(=O)c1c(/C=C\c2ccc3ccccc3c2)cc(OC)cc1OC
- CC50 at 24 h [1]: > 100 µM
- CC50 at 24 h [3]: > 100 µM

SMILES: COc1cc(/C=C/c2ccc3ccccc3c2)cc(OC)c1OC
- CC50 at 24 h [1]: 16.8 µM
- CC50 at 24 h [3]: 23.4 µM

SMILES: O=C(O)c1c(O)cccc1CCc1ccc2ccccc2c1
- CC50 at 24 h [1]: > 100 µM
- MIC (Staphylococcus aureus [2]): > 128 µg/mL
- CC50 at 24 h [3]: > 100 µM
- MIC (Staphylococcus aureus [4]): > 128 µg/mL
- MIC (Staphylococcus aureus [5]): > 128 µg/mL

SMILES: O=C(O)c1c(O)cc(Cl)cc1CCc1ccc2ccccc2c1
- CC50 at 24 h [1]: 35 µM
- MIC (Staphylococcus aureus [2]): 16 µg/mL (≈ 49 µM)
- CC50 at 24 h [3]: 35 µM
- MIC (Staphylococcus aureus [4]): 16 µg/mL (≈ 49 µM)
- MIC (Staphylococcus aureus [5]): 128 µg/mL (≈ 392 µM)

SMILES: COc1cc(/C=C/c2ccccc2)cc(OC)c1OC
- CC50 at 24 h [1]: 38.4 µM
- CC50 at 24 h [3]: 62.6 µM

SMILES: COc1cccc(C=Cc2ccc3ccccc3c2)c1C(=O)O (mixture of isomers)
- CC50 at 24 h [1]: > 100 µM
- MIC (Staphylococcus aureus [2]): > 128 µg/mL
- CC50 at 24 h [3]: > 100 µM
- MIC (Staphylococcus aureus [4]): > 128 µg/mL
- MIC (Staphylococcus aureus [5]): > 128 µg/mL

SMILES: Oc1cc(CCc2ccc3ccccc3c2)cc(O)c1O
- CC50 at 24 h [1]: > 100 µM
- CC50 at 24 h [3]: > 100 µM

SMILES: Oc1cc(CCc2ccccc2)cc(O)c1O
- CC50 at 24 h [1]: 102 µM
- CC50 at 24 h [3]: 106 µM

SMILES: CCN(CC)C(=O)c1c(O)cc(O)cc1CCc1ccc2ccccc2c1
- CC50 at 24 h [1]: 36.4 µM
- CC50 at 24 h [3]: 30.6 µM

SMILES: CCN(CC)C(=O)c1c(CCc2ccc3ccccc3c2)cccc1OC
- CC50 at 24 h [1]: 35.8 µM
- CC50 at 24 h [3]: 85.7 µM

SMILES: O=C(O)c1c(O)cccc1C=Cc1ccc2ccccc2c1 (mixture of isomers)
- CC50 at 24 h [1]: 71 µM
- MIC (Staphylococcus aureus [2]): 64 µg/mL
- CC50 at 24 h [3]: 97 µM
- MIC (Staphylococcus aureus [4]): 64 µg/mL
- MIC (Staphylococcus aureus [5]): 64 µg/mL

SMILES: CCN(CC)C(=O)c1c(/C=C\c2ccc3ccccc3c2)cccc1OC
- CC50 at 24 h [1]: 28 µM
- CC50 at 24 h [3]: 38.7 µM

SMILES: CCN(CC)C(=O)c1c(CCc2ccc3ccccc3c2)cc(OC)cc1OC
- CC50 at 24 h [1]: 59 µM
- CC50 at 24 h [3]: > 100 µM

SMILES: Cc1cc(O)c(C(=O)O)c(CCc2ccc3ccccc3c2)c1
- CC50 at 24 h [1]: 38 µM
- MIC (Staphylococcus aureus [2]): 32 µg/mL (≈ 104 µM)
- CC50 at 24 h [3]: 40 µM
- MIC (Staphylococcus aureus [4]): 64 µg/mL (≈ 209 µM)
- MIC (Staphylococcus aureus [5]): 128 µg/mL (≈ 418 µM)

SMILES: COc1cc(O)c(C(=O)O)c(CCc2ccc3ccccc3c2)c1
- CC50 at 24 h [1]: 71 µM
- MIC (Staphylococcus aureus [2]): 64 µg/mL (≈ 199 µM)
- CC50 at 24 h [3]: 65 µM
- MIC (Staphylococcus aureus [4]): 64 µg/mL (≈ 199 µM)
- MIC (Staphylococcus aureus [5]): 128 µg/mL (≈ 397 µM)

SMILES: COc1cc(C=Cc2ccc3ccccc3c2)c(C(=O)O)c(OC)c1
- CC50 at 24 h [1]: > 100 µM
- MIC (Staphylococcus aureus [2]): > 128 µg/mL
- CC50 at 24 h [3]: > 100 µM
- MIC (Staphylococcus aureus [4]): > 128 µg/mL
- MIC (Staphylococcus aureus [5]): > 128 µg/mL

SMILES: CCN(CC)C(=O)c1c(/C=C/c2ccc3ccccc3c2)cc(OC)cc1OC
- CC50 at 24 h [1]: > 100 µM
- CC50 at 24 h [3]: > 100 µM

SMILES: O=C(O)c1c(O)cc(Cl)cc1C=Cc1ccc2ccccc2c1 (mixture of isomers)
- CC50 at 24 h [1]: 25 µM
- MIC (Staphylococcus aureus [2]): 16 µg/mL
- CC50 at 24 h [3]: 38 µM
- MIC (Staphylococcus aureus [4]): 16 µg/mL
- MIC (Staphylococcus aureus [5]): 16 µg/mL

SMILES: O=C(O)c1c(O)cccc1/C=C/c1ccccc1
- CC50 at 24 h [1]: > 100 µM
- CC50 at 24 h [3]: > 100 µM

SMILES: COc1cc(/C=C\c2ccc3ccccc3c2)cc(OC)c1OC [NAPHTHYLCOMBRETASTATIN]
- CC50 at 24 h [1]: > 100 µM
- CC50 at 24 h [3]: > 100 µM
